Experimental data: the RNAGym collection of RNA variant scans (doi:10.1126/science.aae0568)
Fewer inactive variants are shown than the library holds.

B1: tRNA (parent)
chain: GUUCCGUUGGCGUAAUGGUAACGCGUCUCCCUCCUAAGGAGAAGACUGCGGGUUCGAGUCCCGUACGGAACG

Variants of: B1
Assay: yeast fitness relative to wild type (ratio to wild type); higher = fitter; tRNA-Arg(CCU), competitive growth, 37 C, YPD
How it was run: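 Amplicons of the tRNA-Arg(CCU) gene were sequenced, 100-nucleotide paired-end, from the start population and from each end population of a pooled yeast competition. The competition, in six parallel replicates, lasted 24 hours in YPD at 37°C. Fitness relative to wild type was calculated from changes in genotype frequencies. Genotypes had to have ≥ 100 starting reads, and estimates < 0.5 were set to 0.5.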
In the case of GUUCGGUUGGCGUCAUGGUGACGCGUCUACGUCCUAAGGAGAAGACUGCGGGUACGAGUCCCGUACGGAACG, the yeast fitness is reported as ≤ 0.5. With GUUCGGUUGGCGUAGUGGUAACGGGUCUCCCUCCUAAGGAGAAGACUGCGGGUUCGAGUACCGUACGGAACG the yeast fitness was ≤ 0.5. With GUUCAGUUGGCGUAAUGGUAACGCGUCUCCCUCCGAAGGAGAAGACUGCGGGUUCGAGUUCGGUACGGAGCG the yeast fitness was ≤ 0.5. In the case of GUUCGGUUGGCGUUAUGAUAUCGCGUCUCCCUCCUAAGGAGGAGACUGCGGGUUCGAGUCCCGUACGGAACG, the yeast fitness is reported as 0.646. For GUUCGGUUGGCGUUAUGGUAACGCGUCUCACUCCUAAGGAGAAGACUGCGGGUUCGAGUCCAGUACGGAACG, the yeast fitness was ≤ 0.5. Variant GUUCGGUUGGCGUAUUGGUUACGCGUCUCCCUCCUAAGGCGAAGACUGCGGGUUCGAGUCCCGUACAGAACG has a yeast fitness of 0.538. In the case of GUUCGGUUGGCGUAUUGGUAACGCGUCUCCCUCCUAAGGAGAAGACUGCGGGUUCGAGUCUCGUACGGAACG, the yeast fitness is reported as ≤ 0.5. GUUCAGUUGGCGUAAUGGUAACGCGUCUCCCUCCCAAGGAGAAGACUGCGGGUUCGAGUCCCGUAUGGAACG gave a yeast fitness of 0.579. In the case of GUUCAGUUGGCGUAAUGGUAACGCGUCUCCCUCCUAAGGAGAAGACUGCGGGUACGAGUCCCGUACGGAACG, the yeast fitness is reported as 0.699. In the case of GUUCAGUUGGCGUAAUGGUAACGCGUCUCCCUCCUAAGGAGAAGACUGCGGGUUCGAGUCCCGAACGGAACG, the yeast fitness is reported as 0.766. In the case of GUUCAGUUGGCGUAAUGGUAACGCGUCUCCCUCCUAAGGAGAAGACUGCGGGUUCGAGUCCCGCACGGAACG, the yeast fitness is reported as 0.96. With GUUCGGUUGGCGUCAUGGUAACGCGUCUACGUCCUAAGGAGAAGACUGCGGGUUCGAGUCCCGUCCGGAACG the yeast fitness was ≤ 0.5. Variant GUUCGGUUGGCGUUAUGAUAUCGCGUCUCCCUCCUAAGGAGGAGACUGCGGGUUCGAGUCCCGUACGAAACG has a yeast fitness of 0.522. Variant GUUCAGUUGGCGUAAUGGUAACGCGUCUCCCUCCCAAGGAGAAAACUCCGGGUUGGAGUCCCGUAUGGAUCG has a yeast fitness of 0.558. Variant GUUCGGUUGGCGUCAUGAUAACGCGUCUCCCUCCUAAGGAGAGGCUUGCGGGUUCGAGUCCCGUACGGAACG has a yeast fitness of 0.579. For GUUCGGUUGGCGUAUUGGUAACGCGUCUCCCUCCUAAGGAGAAGACUGCGGGUUCAAGUCCCGUACGGAGCG, the yeast fitness was ≤ 0.5. With GUUCGGUUGGCGUAGUGGUAGCGCCUCUCCCUUCUAAGGAGAAGACUGCGGGUUCGAGUCCCGUACGAAACG the yeast fitness was ≤ 0.5. For GUUCGGUUGGCGUCAUGAUAGCGCGUCUCCCUCCUUAGGAGAAGUCUGCGGGUUCGAGUCCCGUACGGAACG, the yeast fitness was ≤ 0.5. Work on GUUCGGUUGGCGUAUUGGUAACGCGUCUCCCUCCUAAGGAGAAGACUGCGGGUUCGAGUCCCGUACGGAACG yielded a yeast fitness of 0.747. For GUUCGGUUGGCGUACUGGUAACGCGUCUCCCUCCUAAGGAGAAGACUGCGGGUUCGAGUCCCGUACGGAACG, the yeast fitness was 0.626. In the case of GUUCAGUUGGCGUAAUGGUAACGCGUCUCCCUCCCAAGGAGAAAACUCCGGGUUAGAGUCCCGUACGGAACG, the yeast fitness is reported as ≤ 0.5. For GUUCAGUUGGCGUAAUGGUAACGCGUCUCCCUCCCAAGGAGAAAACUCCGGGUUGGAGUCCCGUACGGAACG, the yeast fitness was ≤ 0.5. In the case of GUUCGGUUGGCGUAUUGGUAACGCGUCUCCCUCCUAAGGAGAAGACUGCAGGUUCGAGUCCCGUACGGUACG, the yeast fitness is reported as ≤ 0.5. With GUUCGGUUGGCGUACUGGUAUCGUGUCUCCCUCCUAAGGAGAAGACUGCGGGUUCGGGUCCCGUACUGAACG the yeast fitness was ≤ 0.5. With GUUCAGUUGGCGUAAUGGUAACGCGUCUCCCUCCUAAGGAGAAGACUGCGGGUUCGAGACCCGUAAGGAACG the yeast fitness was ≤ 0.5. With GUUCGGUUGGCGUCAUGGUAACCCGUCUCCCUUCUAAAGAGAAGACUGCGGGUUCGACUCCCGUACGGAGCG the yeast fitness was ≤ 0.5. In the case of GUUCGGUUGGCGUCAUGGUAACGCGUCUCCCUCCUAGGGAGAAGACUGCGGGUUCGAGUCCCGUACGGAACG, the yeast fitness is reported as ≤ 0.5. Variant GUUCAGUUGGCGUAAUGGUAACGCGUCUCCCUCCGAAGGAGCAGACUGCGGGUUCGAGUCCCGUACGGCACG has a yeast fitness of 0.588. With GUUCGGUUGGCGUUAUGGUCACGCGUCUCCCUCCUAAGGAGAAGGCUGCGGGUUCGAGUCCCGUACGGAACG the yeast fitness was ≤ 0.5. GUUCAGUUGGCGUAAUGGUAACGCGUCUCCCUCCUAAGGAGAAGACCGCGGGUUCGAGUCCCGUACGGAGCG showed a yeast fitness of 0.705. With GUUCAGUUGGCGUAAUGGUAACGCGUCUCCCGCCUAAGGAGAAGACUGCGGGUUUGAGUCCCGUACGGAACG the yeast fitness was ≤ 0.5. In the case of GUUCGGUUGGCGUGAUGGUAUCGCGUCUCCCUCCUAAGGAGAAGACUGCGGGUUCGUGUCCCGUACGGAACG, the yeast fitness is reported as ≤ 0.5. For GUUCGGUUGGCGUCAUGGUAACGCGUCACCAUCCUAAGGAGAAGUCUGAGGGUUCGAGUCCCGUAUGGAACG, the yeast fitness was ≤ 0.5. GUUCAGUUGGCGUAAUGGUAACGCGUCUCCCUCCUAAGGAGAAGACUGCGGGUCCGAGUCUUGUACGGUACG gave a yeast fitness of 0.546. GUUCAGUUGGCGUAAUGGUAACGCGUCUCCCUCCUAAGGAGAAGACUGCGGGUUCGAGGCCCGUACGGAACG showed a yeast fitness of 0.746. GUUCAGUUGGCGUAAUGGUAACGCGUCUCCCUCCUAAGGAGAAGACUGCGGGUUCGAGCCCCGUACGGAACG gave a yeast fitness of 0.807. In the case of GUUCGGUUGGCGUAUUGGUAACGCGUCUCCCUCCUAAGGAGAAGACUGUGGGUUCGUGUCACGUACGGAACG, the yeast fitness is reported as 0.663. In the case of GUUCGGUUGGCGUUAUGGUAACGCAUCUCCCUACUAAGGAGAAGACUGCGGGUUCGAGUCUCGUACGGAACG, the yeast fitness is reported as ≤ 0.5.
